Many of the other results were omitted from the sample, so hits are more common in it than they were.
INS promoter act: TRM-6 insulin promoter activation | TRM-6 cells, insulin promoter eGFP reporter, imaging; plate-scaled: unstimulated 0, stimulated control 100 | activation, % at 2 µM | actives 0.81% (n = 130,000) | AID 1296;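 active means activation at 2 µM above a set limit, confirmed on inspection of the cell images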;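 further: share of cells whose green reporter signal exceeds an intensity cutoff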
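System – human fetal islet-derived TRM-6 cells with tamoxifen-inducible insulin promoter–eGFP reporter · Amount – 1,000 cells per well · Schedule – overnight tamoxifen, then two-day compound incubation at 37 °C · Detection – high-content imaging of fixed cells with Hoechst nuclear stain · Read-out – percent cells above green-intensity threshold, converted to percent activation versus plate controls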
Hits are given with their value; - = inactive.

SMILES | INS promoter act
O=C(Nc1ccccc1)Nc1ccccc1C(=O)NCc1ccccc1 | 77
COc1ccc(N2CCN(C(CNS(C)(=O)=O)c3ccco3)CC2)cc1 (centres undefined) | -
Cc1ccc(C(C(=O)NCc2ccco2)N(C(=O)Cc2cccs2)c2cccnc2)cc1 (centres undefined) | -
CCOC(=O)c1ccc(NC(=O)COc2ccc(-n3cnnn3)cc2)cc1 | -
Cc1ccc(SC(C)C(=O)NCC(C)C)cc1 (centres undefined) | 518.8
c1ccc(-c2ncnc3nc4n(c23)CCC4)cc1 | -
Cc1nn(C)c(C)c1CS(=O)(=O)c1ccccc1 | -
CC(C)C(C(=O)NCC1CCCO1)N(Cc1ccco1)C(=O)CNS(=O)(=O)c1ccc(F)cc1 (centres undefined) | -
O=C(N/N=C/c1ccc[nH]1)c1ccncc1 | -
N#C/C(=C/c1ccc(N2CCCCC2)o1)C(=O)Nc1ccc(Cl)cc1 | 270
O=C(CN1CCN(C/C=C/c2ccccc2)CC1)Nc1cc([N+](=O)[O-])ccc1Cl | -
COc1cc(C2C3CN(C)CC=C3C(C#N)=C(N)C2(C#N)C#N)ccc1OC(C)C (centres undefined) | 257.1
Cc1ccc(OCC(=O)Nc2ccc([N+](=O)[O-])cc2)cc1 | -
Cc1ccc2nc(Cl)c3nnnn3c2c1 | -
N#CC1=C(N)SC(N)=C(C#N)C1c1ccoc1 | -
COc1ccc(N(C(=O)C(C)C)S(=O)(=O)c2ccc3c(c2)n(C)c(=O)n3C)cc1 | -
CCOc1cc(/C=N/NC(=S)Nc2ccccc2C(F)(F)F)ccc1OCC(=O)N1CCOCC1 | -
Cc1ccccc1-c1nc(Cc2ccc(Cl)cc2)no1 | 102.9
CCc1nnc(NC(=O)CN2CCN(c3nc(-c4ccccc4)cs3)CC2)s1 | -
Cc1sc(NC(=O)c2ccccc2F)c(CN2CCCCC2)c1C | 485
CC1CCN(CC(O)COC2CC(C)CCC2C(C)C)CC1 (centres undefined) | 542.9
Cc1ccc(-c2ccc(C(=O)O)c(C)n2)cc1 | 385.7
COc1ccc(C(=O)N2CCCC(c3ccccc3)C2)cc1 (centres undefined) | 136
CCCCn1c(=O)c(CCC(=O)OCC(=O)NC(=O)NCCC(C)C)nc2ccccc21 | -
Cc1cc2nc3c(c(C(F)(F)F)n2n1)CCCC3 | -
SMILES | INS promoter act
C=CCC1(O)C(=O)N2C(=C1C(=O)N1CCOCC1)c1ccccc1CC2(C)C (centres undefined) | -
COC(=O)c1cn(NC(=O)c2ccc(OC)c(OC)c2)c(=O)c2ccccc12 | -
Cc1ccc2nc(/C(C#N)=C\c3ccc(N4CCOCC4)o3)[nH]c2c1 | 455.6
Cc1no[n+]([O-])c1COc1ccc(/C=N/n2nnnc2N)cc1 | -
Cc1cccc(C(=O)Nc2ccccc2SCC2CSc3nc4ccccc4c(=O)n32)c1 (centres undefined) | -
Cc1ncoc1C(=O)Nc1nccs1 | -
CCc1ccc(C(=O)NNC(=O)OC)cc1 | -
Cc1cc2ncn(-c3ncnc4sc5c(c34)CCC(C)C5)c2cc1C (centres undefined) | -
CCOc1ccccc1C1NC(=O)NC(C)=C1C(=O)OC1CCCC1C (centres undefined) | -
CCOC(=O)c1c(C)[nH]c(C(=O)COC(=O)C(C)N2C(=O)C3CCCCC3C2=O)c1C (centres undefined) | -
CCN(C(=O)CSc1nnc(-c2ccncc2)n1Cc1ccccc1)C1CCS(=O)(=O)C1 (centres undefined) | -
CC(=O)C(=Nc1ccccc1Cl)NNc1ccc(Cl)cc1 | -
Cc1cc(NC(=O)CN2CCOCC2)n(-c2nc3ccccc3s2)n1 | -
CCCc1nn2c(=O)c(C(c3cccc(Cl)c3)c3c(O)nc4sc(CCC)nn4c3=O)c(O)nc2s1 | -
Cc1ccc(CNC(=O)CSc2nc3ccsc3c(=O)n2NC(=O)c2ccccc2)cc1 | -
COc1ccc(N2CCN(C(=O)Cc3ccc(-n4c(=O)[nH]c5ccccc5c4=O)cc3)CC2)cc1 | -
CCN1C(=O)/C(=C\c2ccc3c(c2)OCO3)C(C(=O)OC)=C1C | -
O=[N+]([O-])c1ccc(Cl)c(/C=N/N2CCN(c3ccccc3)CC2)c1 | -
COc1ccc(C(=O)N2CCC(C(=O)O)CC2)cc1 | -
COc1cccc(NC(=O)C2C3C=CC(O3)C2C(=O)NCc2cccnc2)c1 (centres undefined) | -
Cc1ncc(CSc2nnnn2-c2ccccc2)c(N)n1 | -
C=CCNC(=S)N1CCC(C(=O)c2ccc(OC)cc2)CC1 | -
N#CC(C#N)=C1C=C2C=C(N3CCCCC3)CCC2CC1 (centres undefined) | 212
COc1ccc(N2CCN(C(=O)CSc3ncnc4c3cnn4-c3ccccc3C)CC2)cc1 | -
Cc1ccc(-c2nc(C(=O)O)cs2)cc1 | -
SMILES | INS promoter act
N#CCC(=O)NCCCc1ccccc1 | -
CCC/S(CC1CC1(Cl)Cl)=N\S(=O)(=O)c1ccc(C)cc1 (centres undefined) | -
Cc1cccc(-n2nc3c(c2NC(=O)CCC2CCCCC2)CS(=O)C3)c1C (centres undefined) | -
CNC(=O)CSc1nc(-c2ccccc2)c(-c2ccccc2)[nH]1 | -
CC1CCC(C(C)C)C(OC(=O)CSc2nnc(N)s2)C1 (centres undefined) | -
O=C(NNc1cccc(Cl)n1)c1ccc(Cl)cc1Cl | -
N#C/C(=C\c1ccc(N2CCOCC2)o1)c1nc2ccccc2[nH]1 | 142.1
Cc1ccccc1CN1CCN(CC2CC3C=CC2C3)CC1 (centres undefined) | -
O=C(CCCn1c(=S)[nH]c2ccc(Br)cc2c1=O)N1CCN(c2ccccn2)CC1 | -
Cc1cc(C(=O)OCn2nnc3ccccc3c2=O)c(C)n1-c1ccccc1 | -
Cc1ccc(CNC(=O)C(CCC(N)=O)NC(=O)OCc2ccccc2)cc1 (centres undefined) | -
COc1ccc(C)cc1NC(=O)C(c1ccccc1)N1CCNC(=O)C1 (centres undefined) | -
COC(=O)C1C(=O)c2c([nH]c(C(=O)OCC3CCCO3)c2C)CC1C (centres undefined) | -
O=C(COc1nncc2ccccc12)Nc1ccc(F)c(F)c1 | -
CCc1ccc2nc3sc(C(=O)O)cc3cc2c1 | -
Cc1cccc(N2CCN(c3nnnn3-c3ccccc3)CC2C)c1 (centres undefined) | -
O=C1CN(c2ccccc2F)C(=O)CN1c1ccccc1F | 412
CC(C)(C)NC(=O)CSc1nncn1NCc1ccccc1 | -
CC1CCc2cc(F)ccc2N1C(=O)CCl (centres undefined) | -
Cc1ccccc1CN1C(=O)CSc2ccc(C(=O)N3CCOCC3)cc21 | -
CC1(C)CC(=O)CC(=Nc2ccc(C(=O)O)cc2)C1 | -
Fc1ccc(-c2csc(N3CCSCC3)n2)cc1 | -
Cc1cccc(-c2nsc(SCC(=O)NCC3CCCO3)n2)c1 (centres undefined) | -
COc1ccc(NC(=O)CC2C(=O)N(c3ccc(OC)cc3)C(=O)N2CCc2cccs2)cc1 (centres undefined) | -
COc1ccc(S(=O)(=O)N(C)CC(=O)NCc2cccnc2)cc1C | -
SMILES | INS promoter act
Cc1noc(C)c1S(=O)(=O)N1CCC(C(=O)NCCc2ccc(S(N)(=O)=O)cc2)CC1 | -
O=C(N/N=C/c1ccc(Br)cc1)c1ccccc1-n1cccc1 | -
COC(=O)c1cn(C(=O)c2cccc(C)c2)c2ccccc12 | 483.3
O=C(COc1ccc(/C=N/NS(=O)(=O)c2ccccc2)cc1)Nc1ccccc1 | 285
CCOC(=O)C1C(=O)CC(O)(c2ccccc2)CC1c1ccccc1 (centres undefined) | 143
Cc1ccc(NC(=O)NNC(=O)c2cccs2)cc1 | -

Bioassay records: PubChem, Columbia University Molecular Screening Center
